Measured values as given in ChEMBL document CHEMBL1148379 (J Med Chem, 2004).

Experiments:
[1] = molecular target: Bifunctional dihydrofolate reductase-thymidylate synthase (Plasmodium falciparum K1) (UniProt P13922); experiment: Inhibitory activity against double mutant dihydrofolate reductase (C59R S108N DHFR), relative to trimethoprim
In short: (§1)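 Wild-type and mutant P. falciparum DHFR expressed in E. coli BL21(DE3)pLysS. Ki calculated assuming inhibitors compete with substrate at the active site.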

[2] = molecular target: Bifunctional dihydrofolate reductase-thymidylate synthase (Plasmodium falciparum K1) (UniProt P13922); experiment: Inhibitory activity against quadruple mutant dihydrofolate reductase (N51I C59R S108N I164L DHFR), relative to trimethoprim; in short: as §1
[3] = molecular target: Bifunctional dihydrofolate reductase-thymidylate synthase (Plasmodium falciparum K1) (UniProt P13922); experiment: Inhibitory activity against triple mutant dihydrofolate reductase (C59R S108N I164L DHFR), relative to trimethoprim; in short: as §1
[4] = molecular target: Bifunctional dihydrofolate reductase-thymidylate synthase (Plasmodium falciparum K1, UniProt P13922); experiment: Inhibitory activity against double mutant dihydrofolate reductase (C59R+S108N DHFR)
Sequence of Bifunctional dihydrofolate reductase-thymidylate synthase (Plasmodium falciparum K1, UniProt P13922) (P13922 whole entry): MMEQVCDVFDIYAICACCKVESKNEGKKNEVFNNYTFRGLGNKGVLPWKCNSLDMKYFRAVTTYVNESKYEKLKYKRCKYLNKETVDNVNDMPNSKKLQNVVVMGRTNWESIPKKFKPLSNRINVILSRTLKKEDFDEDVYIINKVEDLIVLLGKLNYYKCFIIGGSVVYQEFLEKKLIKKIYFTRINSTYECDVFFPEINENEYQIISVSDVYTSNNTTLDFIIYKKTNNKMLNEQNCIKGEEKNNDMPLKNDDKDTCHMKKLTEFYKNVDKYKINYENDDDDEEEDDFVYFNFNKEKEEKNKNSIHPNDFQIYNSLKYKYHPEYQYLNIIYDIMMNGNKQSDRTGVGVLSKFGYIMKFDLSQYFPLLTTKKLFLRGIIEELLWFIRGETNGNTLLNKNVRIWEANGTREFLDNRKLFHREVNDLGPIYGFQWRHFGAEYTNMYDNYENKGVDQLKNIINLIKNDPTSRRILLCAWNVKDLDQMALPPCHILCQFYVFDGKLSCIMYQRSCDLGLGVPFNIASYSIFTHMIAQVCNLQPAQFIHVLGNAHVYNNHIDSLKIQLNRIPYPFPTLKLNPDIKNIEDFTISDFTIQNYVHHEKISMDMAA

[5] = molecular target: Bifunctional dihydrofolate reductase-thymidylate synthase (Plasmodium falciparum K1, UniProt P13922, C59R/I164L/N51I/S108N); experiment: Inhibitory activity against quadruple mutant dihydrofolate reductase (N51I C59R S108N I164L DHFR)
Sequence of Bifunctional dihydrofolate reductase-thymidylate synthase (Plasmodium falciparum K1, UniProt P13922, C59R/I164L/N51I/S108N) (P13922 whole entry, looked up, stated change not applied): as the sequence (P13922 whole entry) above

[6] = molecular target: Bifunctional dihydrofolate reductase-thymidylate synthase (Plasmodium falciparum K1, UniProt P13922, C59R/I164L/S108N); experiment: Inhibitory activity against triple mutant dihydrofolate reductase (C59R S108N I164L DHFR)
Sequence of Bifunctional dihydrofolate reductase-thymidylate synthase (Plasmodium falciparum K1, UniProt P13922, C59R/I164L/S108N) (P13922 whole entry, looked up, stated change not applied): as the sequence (P13922 whole entry) above

[7] = molecular target: Bifunctional dihydrofolate reductase-thymidylate synthase (Plasmodium falciparum K1) (UniProt P13922); experiment: Inhibitory activity against wild-type dihydrofolate reductase (S108N DHFR), relative to trimethoprim; in short: as §1

Sequence of Bifunctional dihydrofolate reductase-thymidylate synthase (Plasmodium falciparum K1) (P13922 whole entry, looked up): as the sequence (P13922 whole entry) above

Row | Structure (SMILES) | Relative activity [1] | Relative activity [2] | Relative activity [3] | Ki [4] [nM] | Ki [5] [nM] | Ki [6] [nM] | Relative activity [7]
1 | CCCOc1ccc(Cc2cnc(N)nc2N)cc1 | 0.9 | 0.2 | 0.2 | 211 | 1520 | 1090 | 1.5
2 | COc1ccc(Cc2cnc(N)nc2N)cc1OC [DIAVERIDINE] | 1 | 2.1 | 0.5 | 235 | 13900 | 2650 | 1.1
3 | CCCOc1cc(Cc2cnc(N)nc2N)ccc1OC | 0.2 | 0.1 | 0.03 | 52.1 | 920 | 144 | 0.2
4 | CCCCCOc1ccc(Cc2cnc(N)nc2N)cc1 | 0.6 | 0.1 | 0.1 | 137 | 915 | 539 | 0.8
5 | COc1cc(Cc2c(C)nc(N)nc2N)ccc1OCc1ccccc1 | 0.4 | 0.01 | 0.01 | 89.5 | 93.4 | 66.3 | 0.3
6 | COc1cc(Cc2cnc(N)nc2N)ccc1OCCCOCCCOc1ccccc1 | 0.63 | 0.33 | 0.07 | 154 | 2190 | 425 | 0.18
7 | CCOc1cc(Cc2cnc(N)nc2N)ccc1OCCCOCCCOc1ccccc1 | 0.19 | 0.14 | 0.06 | 46.9 | 937 | 314 | 0.22
8 | COc1cc(Cc2cnc(N)nc2N)ccc1OCCCOc1ccccc1 | 0.15 | 0.09 | 0.05 | 37.1 | 606 | 257 | 0.19
9 | CCOc1cc(Cc2cnc(N)nc2N)ccc1OCCCc1ccccc1 | 0.08 | 0.08 | 0.06 | 10.6 | 525 | 374 | 0.1
10 | COc1ccc(Cc2cnc(N)nc2N)cc1OCc1ccccc1 | 0.6 | 0.2 | 0.11 | 143 | 1130 | 630 | 0.7
11 | CCCOc1cc(Cc2c(N)nc(N)nc2CC)ccc1OCc1cc(OC)c(OC)c(OC)c1 | 0.2 | 0.1 | 0.03 | 48.7 | 693 | 154 | 0.17
12 | COc1cc(Cc2cnc(N)nc2N)ccc1OCCCc1ccccc1 | 0.33 | 0.17 | 0.54 |  | 1120 | 3100 | 0.17
13 | CCc1nc(N)nc(N)c1Cc1ccc(OCc2ccccc2)c(OC)c1 | 0.25 | 0.11 | 0.66 | 60.1 | 732 | 3740 | 0.3
14 | CCCCCOc1ccc(Cc2cnc(N)nc2N)cc1OCC | 0.2 | 0.1 | 0.2 | 46.6 | 902 | 1160 | 0.1
15 | CCCCOc1cc(Cc2cnc(N)nc2N)ccc1OC | 0.8 | 0.2 | 0.1 | 194 | 1030 | 772 | 0.2
16 | Nc1ncc(Cc2ccc(OCCCc3ccccc3)cc2)c(N)n1 | 0.44 | 0.12 | 0.54 | 58.1 | 801 | 3040 | 0.57
17 | CCCCCCCOc1ccc(Cc2cnc(N)nc2N)cc1 | 0.8 | 0.2 | 0.4 | 196 | 1380 | 2210 | 1.7
18 | Nc1ncc(Cc2ccc(OCCCOc3ccccc3)cc2)c(N)n1 | 0.7 | 0.34 | 0.08 | 170 | 2260 | 471 | 0.63
19 | CCOc1ccc(Cc2cnc(N)nc2N)cc1OC | 0.8 | 1.8 | 0.6 | 187 | 11800 | 3540 | 1.5
20 | CCCCCOc1cc(Cc2cnc(N)nc2N)ccc1OC | 0.5 | 0.1 | 0.04 | 134 | 444 | 253 | 0.2
21 | COc1ccc(Cc2cnc(N)nc2N)cc1 | 1.9 | 3.1 | 0.7 | 464 | 20500 | 3960 | 2.3
22 | CCOc1cc(Cc2cnc(N)nc2N)ccc1OCCCOc1ccccc1 | 0.2 | 0.12 | 0.03 | 47.7 | 770 | 166 | 0.06
23 | CCCCCCCOc1cc(Cc2cnc(N)nc2N)ccc1OC | 0.4 | 0.1 | 0.05 | 104 | 445 | 292 | 0.3
24 | COc1cc(Cc2cnc(N)nc2N)ccc1OCc1cc(OC)c(OC)c(OC)c1 |  |  |  |  | 124 | 47.6 | 
25 | Nc1ncc(Cc2ccc(OCCCOCCCOc3ccccc3)cc2)c(N)n1 | 0.45 | 0.24 | 0.05 | 108 | 1590 | 264 | 0.68
